pIC50: −log10 of the molar value. ≈ marks a conversion by molar mass, not a printed value. Calls of active or inactive are those of the source. The rule behind the calls is not given here.
How the values were obtained:
[1] = target: T1, Cathepsin K (Homo sapiens, UniProt P43235); assay: Inhibition of human recombinant cathepsin K by fluorometric assay
T1 sequence (P43235 whole entry): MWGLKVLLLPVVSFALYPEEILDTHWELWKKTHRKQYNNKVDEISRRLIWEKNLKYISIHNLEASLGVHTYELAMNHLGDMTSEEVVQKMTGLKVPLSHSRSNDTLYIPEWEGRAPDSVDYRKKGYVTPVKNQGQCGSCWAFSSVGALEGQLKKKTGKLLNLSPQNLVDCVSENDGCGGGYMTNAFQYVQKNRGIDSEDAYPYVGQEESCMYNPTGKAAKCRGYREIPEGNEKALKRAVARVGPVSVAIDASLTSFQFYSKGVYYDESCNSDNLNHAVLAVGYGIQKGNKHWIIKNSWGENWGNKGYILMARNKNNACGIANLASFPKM
Outline: (§1)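 Fluorometric inhibition assay with recombinant human enzymes. Cat K and Cat L used Z-Phe-Arg-AMC as substrate. Cat S used L-Leu-Leu-Arg-AMC as substrate. Values reported as IC50.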

[2] = target: Procathepsin L (Homo sapiens, UniProt P07711); assay: Inhibition of human recombinant cathepsin L by fluorometric assay; outline: as §1
[3] = target: Cathepsin S (Homo sapiens, UniProt P25774); assay: Inhibition of human recombinant cathepsin S by fluorometric assay; outline: as §1
[4] = organism: Homo sapiens; assay: Selectivity for human recombinant cathepsin S over human recombinant cathepsin L
[5] = target: Cathepsin S (Mus musculus) (UniProt O70370); assay: Inhibition of cathepsin S in mouse A20 cells assessed as invariant chain degradation at 1 uM; assay type: cell-based
Outline: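 Mouse A20 cells treated at 1 µM. Cellular cathepsin S activity read out as degradation of invariant chain (Ii).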

[6] = Half life in Sprague-Dawley rat at 1 mg/kg, iv; assay type: ADME, organism-based; design: dose 1 mg/kg, route intravenous; details: in vivo
Outline: (§2)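 Male Sprague-Dawley rats, cassette dosing. Single iv dose of 1 mg/kg and po dose of 3 mg/kg. Clearance and half-life taken from iv data. Bioavailability and po AUC derived from both routes, with AUC dose-normalized to 1 mg/kg. Values are means of n = 3, with n = 2 for some iv groups.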

[7] = Bioavailability in Sprague-Dawley rat at 1 mg/kg, iv and 3 mg/kg, po; assay type: ADME, organism-based; details: in vivo; outline: as §2
[8] = Clearance in Sprague-Dawley rat at 1 mg/kg, iv and 3 mg/kg, po; assay type: ADME, organism-based; details: in vivo; outline: as §2
[9] = Aqueous solubility at pH 6.8; assay type: physicochemical
Outline: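 Thermodynamic solubility, measured at pH 6.8 and 25 °C.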

[10] = Clearance in Sprague-Dawley rat at 1 mg/kg, iv; assay type: ADME, organism-based; design: dose 1 mg/kg, route intravenous; details: in vivo; outline: as §2
[11] = tested on: Rattus norvegicus; assay: Bioavailability in Sprague-Dawley rat at 1 mg/kg, iv; assay type: ADME, organism-based; details: in vivo; outline: as §2

Cathepsin S, sequence (P25774 whole entry): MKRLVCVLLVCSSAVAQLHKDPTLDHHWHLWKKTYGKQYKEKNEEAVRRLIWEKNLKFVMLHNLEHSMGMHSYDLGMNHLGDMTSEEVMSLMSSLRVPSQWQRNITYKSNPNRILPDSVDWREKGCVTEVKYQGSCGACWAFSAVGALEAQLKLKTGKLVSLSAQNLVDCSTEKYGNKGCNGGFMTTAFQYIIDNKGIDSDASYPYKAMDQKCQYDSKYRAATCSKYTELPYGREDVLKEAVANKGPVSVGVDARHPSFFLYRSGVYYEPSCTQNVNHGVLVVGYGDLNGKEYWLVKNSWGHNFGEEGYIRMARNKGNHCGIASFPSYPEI
Procathepsin L, sequence (P07711 whole entry): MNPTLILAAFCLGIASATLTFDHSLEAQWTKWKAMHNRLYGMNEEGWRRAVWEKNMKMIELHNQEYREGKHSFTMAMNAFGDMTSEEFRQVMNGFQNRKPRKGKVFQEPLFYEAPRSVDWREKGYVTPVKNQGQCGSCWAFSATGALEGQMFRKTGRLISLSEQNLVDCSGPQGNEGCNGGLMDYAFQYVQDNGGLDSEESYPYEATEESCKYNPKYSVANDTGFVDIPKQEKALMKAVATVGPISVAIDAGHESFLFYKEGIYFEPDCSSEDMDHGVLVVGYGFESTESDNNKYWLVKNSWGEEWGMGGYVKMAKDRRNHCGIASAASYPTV

pIC50 [1]	pIC50 [2]	pIC50 [3]	Compound	also measured
7.44	5.70	7.49	CN(CC1CCCCC1)c1nc(C#N)ncc1C(=O)NCCc1ccccc1	
6.85	6.74	8.70	CN1CCC(Cc2ccccc2)(NC(=O)c2cnc(C#N)nc2NCC2CCC3(CC2)CC3)CC1	Selectivity ratio [4]: > 100
8.05	6.11	7.85	N#Cc1ncc(C(=O)NCCc2ccccc2)c(OCC2CCCCC2)n1	
8.00	5.96	6.89	N#Cc1ncc(C(=O)NCCc2ccccc2)c(NC2CCCCC2)n1	
6.70	5.82	7.64	N#Cc1ncc(C(=O)N[C@@H](Cc2ccccc2)CN2CCCC2)c(NCC2CCC3(CC2)CC3)n1	
	6.08	8.52	CN1CCC(Oc2ccc(NC(=O)c3cnc(C#N)nc3NCC3CCC4(CC3)CC4)c(-c3ccccc3)c2)CC1	Activity [5]: Active; half-life [6]: > 8 h; bioavailability [7]: 66%; clearance [8]: 13.3 mL/min/kg; solubility [9]: 2 µg/mL (≈ 3.63 µM)
	6.57	> 9.00	CN1CCC(CCOc2nc(C#N)nc(NCC3CCC4(CC3)CC4)c2C(=O)NCc2ccccc2)CC1	
< 6.00	< 5.52	7.62	COc1cc(NC(=O)c2cnc(C#N)nc2NCC2CCC3(CC2)CC3)c(-c2ccccc2)cc1OC	
6.89	< 5.52	7.66	N#Cc1ncc(C(=O)NCCc2ccccc2)c(NCC2CCC(F)(F)CC2)n1	
	8.00	> 9.00	CN1CCC(CCOc2nc(C#N)nc(NCC3CCC4(CC3)CC4)c2C(=O)NCCc2ccccc2)CC1	
< 5.52	< 5.52	7.82	N#Cc1ncc(C(=O)NCCc2ccccc2)c(NCC2CCC3(CC2)CC3)n1	
	6.92	8.70	CNC(=O)c1c(NCC2CCC3(CC2)CC3)nc(C#N)nc1OCCC1CCN(C)CC1	
< 5.52	< 5.52	7.03	CC1(C)CCC(CNc2nc(C#N)ncc2C(=O)NCCc2ccccc2)CC1	
	7.19	> 9.00	CN1CCC(COc2nc(C#N)nc(NCC3CCC4(CC3)CC4)c2C(=O)NCc2ccccc2)CC1	

Continued, compound first:

Compound	pIC50 [1]	pIC50 [2]	pIC50 [3]	also measured
CN1CCC(CCOc2cc(NCC3CCC4(CC3)CC4)nc(C#N)n2)CC1	6.62	6.06	7.66	
C[C@@](Cc1ccccc1)(CN1CCCC1)NC(=O)c1cnc(C#N)nc1NCC1CCC2(CC1)CC2		6.08	7.68	
N#Cc1ncc(C(=O)NCCc2ccccc2)c(NCC2CCCCC2)n1	7.82	< 5.70	7.66	
N#Cc1ncc(C(=O)N[C@H](Cc2ccccc2)CN2CCCC2)c(NCC2CCC3(CC2)CC3)n1	7.36	6.82	> 9.00	Activity [5]: Active; half-life [6]: 5.7 h; Selectivity ratio [4]: > 100; bioavailability [7]: 42%; clearance [8]: 16.7 mL/min/kg; solubility [9]: 27 µg/mL (≈ 57.1 µM)
CN1CCC(CCOc2nc(C#N)nc(NCC3CCC4(CC3)CC4)c2Br)CC1	7.00	6.55	8.70	half-life [6]: 4.6 h; bioavailability [7]: 100%; clearance [8]: 85 mL/min/kg; solubility [9]: 11 µg/mL (≈ 23.8 µM)
CN1CCC(Oc2nc(C#N)nc(NCC3CCC4(CC3)CC4)c2C(=O)NCc2ccccc2)CC1		7.00	9.00	
CN1CCC(CNC(=O)c2cnc(C#N)nc2NCC2CCC3(CC2)CC3)(c2ccccc2)CC1	6.77	6.15	8.22	Activity [5]: Active; clearance [10]: 173 mL/min/kg; half-life [6]: 3.3 h; Selectivity ratio [4]: > 100; F [11]: 100%; solubility [9]: 89 µg/mL (≈ 188 µM)
N#Cc1ncc(C(=O)N[C@H](Cc2ccccn2)CN2CCCC2)c(NCC2CCC3(CC2)CC3)n1		6.32	8.40	
CN1CCC(NC(=O)c2cnc(C#N)nc2NCC2CCC3(CC2)CC3)(c2ccccc2)CC1		6.29	8.15	Selectivity ratio [4]: > 100

Source: ChEMBL document CHEMBL1156562, “4-Amino-2-cyanopyrimidines: novel scaffold for nonpeptidic cathepsin S inhibitors” (Bioorg Med Chem Lett, 2008)
